Assay results taken from ChEMBL document CHEMBL4813968, “Synthesis and evaluation of 3'-fluorinated 7-deazapurine nucleosides as antikinetoplastid agents” (Eur J Med Chem, 2021).

Legend:
[1] = Selectivity index, ratio of EC50 for human MRC5 cells to EC50 for antitrypanosomal activity against Trypanosoma brucei rhodesiense; format: toxicity; settings: read-out: Ratio EC50
In short: (§1)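 Selectivity index is the MRC-5 EC₅₀ divided by the parasite EC₅₀.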

[2] = system: Trypanosoma brucei rhodesiense; test: Antitrypanosomal activity against Trypanosoma brucei rhodesiense assessed as parasite growth inhibition; format: functional, organism-based
Macrophage = test: Cytotoxicity against mouse primary macrophage cells assessed as reduction in cell viability; format: cell-based
In short: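 Macrophage toxicity was scored microscopically within the L. infantum assays, using cell detachment, lysis and granulation. At least 500 cells over adjacent fields were scored semi-quantitatively, and CC₅₀ was taken from % reduction in normal cells versus untreated controls.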

MRC5 = test: Cytotoxicity against human MRC5 cells assessed as reduction in cell viability after 3 days by resazurin dye based fluorimetric analysis; settings: MRC5, 72 h
In short: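 MRC-5_SV2 cells, 1.5×10⁵ cells/mL in MEM with Earl's salts, L-glutamine, NaHCO₃ and 5% inactivated FCS, were exposed 3 days at 37 °C, 5% CO₂ to a 10-point 4-fold dilution series, final DMSO <1%. Resazurin was added for 4 h, fluorescence read at ex 550/em 590 nm, and IC₅₀ derived versus untreated and medium controls.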

[3] = Selectivity index, ratio of EC50 for cytotoxicity against human MRC5 cells to EC50 for antitrypanosomal activity against Trypanosoma cruzi Tulahuen CL2 infected in human MRC5 cells; format: toxicity, cell-based; settings: read-out: Ratio EC50; in short: as §1
[4] = Selectivity index, ratio of EC50 for human MRC5 cells to EC50 for antitrypanosomal activity against Trypanosoma brucei brucei; format: toxicity; settings: read-out: Ratio EC50; in short: as §1
Leishmania infantum = test: Antileishmanial activity against Leishmania infantum MHOM/MA(BE)/67 infected in mouse primary peritoneal macrophages treated 2 hrs post-infection and incubated for 5 days by Giemsa staining based microscopic analysis; format: functional, organism-based; settings: MHOM/MA(BE)/67, Peritoneal macrophage
In short: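 Peritoneal macrophages from mice, harvested 2 days after 2% potato starch stimulation, infected after 48 h with L. infantum in supplemented RPMI-1640 with 5% FCS. Compounds were added 2 h post-infection as a 10-point 4-fold dilution series, final DMSO <1%, and incubated 5 days at 37 °C, 5% CO₂. Amastigotes per macrophage were counted after 10% Giemsa staining, and IC₅₀ was taken from % reduction versus untreated-infected controls.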

[5] = system: Trypanosoma brucei brucei; test: Antitrypanosomal activity against Trypanosoma brucei brucei assessed as parasite growth inhibition; format: functional, organism-based
Trypanosoma cruzi = test: Antitrypanosomal activity against Trypanosoma cruzi Tulahuen CL2 infected in human MRC5 cells assessed as inhibition of parasite growth incubated for 7 days by chlorophenol red-fl-D-galactopyranoside based spectrophotometric analysis; format: functional, organism-based; settings: Tulahuen CL2, MRC5, 168 h
In short: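 T. cruzi Tulahuen CL2 β-galactosidase strain was maintained on MRC-5_SV2 cells. Wells held 4×10³ cells plus 4×10⁴ parasites with a 10-point 4-fold compound series, final DMSO <1%. After 7 days at 37 °C, 5% CO₂, substrate was added and absorbance read at 540 nm after 4 h at 37 °C. IC₅₀ was taken from % reduction versus infected and uninfected controls.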

[6] = Selectivity index, ratio of EC50 for cytotoxicity against mouse primary macrophage to EC50 for antileishmanial activity against Leishmania infantum MHOM/MA(BE)/67 infected in mouse primary peritoneal macrophages; format: toxicity; settings: read-out: Ratio EC50

Row | Structure (SMILES) | selectivity ratio [1] | EC50 [2] | EC50 (Macrophage) | EC50 (MRC5) | selectivity ratio [3] | selectivity ratio [4] | EC50 (Leishmania infantum) | EC50 [5] | EC50 (Trypanosoma cruzi) | selectivity ratio [6]
1 | Nc1ncnc2c1c(I)cn2[C@@H]1O[C@H](CO)[C@@H](F)[C@H]1O | 826 | 0.0077 µM | 22 µM | 6.65 µM | 170 | 201 | 2.33 µM | 0.032 µM | 0.039 µM | 9
2 | Cc1cn([C@@H]2O[C@H](CO)[C@@H](F)[C@H]2O)c2ncnc(N)c12 | > 312 | 0.21 µM | > 64 µM | > 64 µM | > 5 | > 67 | 38.4 µM | 0.96 µM | 13.1 µM | > 2
3 | C=Cc1cn([C@@H]2O[C@H](CO)[C@@H](F)[C@H]2O)c2ncnc(N)c12 | 59 | 0.34 µM | > 64 µM | 20.2 µM | 31 | 25 | 39.3 µM | 0.81 µM | 0.65 µM | > 1
4 | Nc1ncnc2c1c(-c1ccc(Cl)cc1)cn2[C@@H]1O[C@H](CO)[C@@H](F)[C@H]1O | 2 | 5.18 µM | 32 µM | 16.9 µM | 23 | 2 | 12.7 µM | 7.02 µM | 0.74 µM | 3
5 | Nc1ncnc2c1c(-c1ccc(Cl)c(Cl)c1)cn2[C@@H]1O[C@H](CO)[C@@H](F)[C@H]1O | 2 | 1.55 µM | 8 µM | 4.14 µM | 19 | 1 | 2.83 µM | 2.7 µM | 0.22 µM | 3
6 | Nc1ncnc2c1c(Br)cn2[C@@H]1O[C@H](CO)[C@H](F)[C@H]1O | 152 | 0.0049 µM | 20 µM | 0.75 µM | < 1 | 23 | 8.2 µM | 0.032 µM | 7.46 µM | 2
7 | Nc1ncnc2c1c(-c1ccc(Cl)cc1)cn2[C@@H]1O[C@H](CO)[C@H](F)[C@H]1O | 10 | 2.27 µM | 8 µM | 21.7 µM | 130 | 4 | 5 µM | 5.22 µM | 0.17 µM | 1
8 | NC(=O)c1cn([C@@H]2O[C@H](CO)[C@@H](F)[C@H]2O)c2ncnc(N)c12 | 20 | 0.12 µM | 32 µM | 2.38 µM | < 1 | 1 | 32.5 µM | 2.34 µM | 7.1 µM | 1
9 | Nc1ncnc2c1c(-c1ccccc1)cn2[C@@H]1O[C@H](CO)[C@@H](F)[C@H]1O | > 1 | 32.7 µM | > 64 µM | > 64 µM | > 7 | > 2 | 50.8 µM | 32 µM | 9.14 µM | 1
10 | COc1ccc(-c2cn([C@@H]3O[C@H](CO)[C@@H](F)[C@H]3O)c3ncnc(N)c23)cc1 | < 1 | 25.7 µM | 32 µM | 14.1 µM | 2 | < 1 | 32.5 µM | 43.6 µM | 8.61 µM | 1
11 | C#Cc1cn([C@@H]2O[C@H](CO)[C@@H](F)[C@H]2O)c2ncnc(N)c12 | 7 | 0.02 µM | 0.13 µM | 0.16 µM | 4 | 4 | 0.13 µM | 0.04 µM | 0.04 µM | 1
